Experimental data published in ChEMBL document CHEMBL1255376, “Comparative surveillance study of telavancin activity against recently collected gram-positive clinical isolates from across the United States” (2008).
Converted amounts (≈) assume the structure as drawn.

Assays:
Format in all cases: functional
Mammaliicoccus sciuri = assay: Antibacterial activity against methicillin-susceptible coagulase-negative Staphylococcus sciuri clinical isolate by broth microdilution method
In short: (§1)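 MICs by CLSI broth microdilution in frozen trays pre-loaded with serial dilutions of each agent. Quality-control strains run in parallel: E. faecalis ATCC 29212 and ATCC 51299, S. aureus ATCC 29213, S. pneumoniae ATCC 49619. Comparator susceptibility categories follow CLSI breakpoints. Methicillin resistance in staphylococci assigned from the oxacillin MIC.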

Staphylococcus aureus [1] = assay: Antibacterial activity against vancomycin-intermediate methicillin-resistant Staphylococcus aureus NRS17 by broth microdilution method
In short: (§2)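 VISA and VRSA strains from the NARSA repository were tested separately from the surveillance isolates. MICs by CLSI broth microdilution in frozen trays with serial dilutions. Quality-control strains run in parallel. Susceptibility categories follow CLSI breakpoints, and methicillin resistance was assigned from the oxacillin MIC.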

Streptococcus oralis = assay: Antibacterial activity against Streptococcus oralis clinical isolate by broth microdilution method
In short: (§3)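 MIC by CLSI broth microdilution in frozen microtiter trays holding serial dilutions of each agent, prepared from standard laboratory powders. E. faecalis ATCC 29212 and ATCC 51299, S. aureus ATCC 29213 and S. pneumoniae ATCC 49619 run in parallel as quality-control strains. Comparator susceptibility interpreted with CLSI breakpoints.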

Staphylococcus capitis [2] = assay: Antibacterial activity against methicillin-resistant coagulase-negative Staphylococcus capitis clinical isolate by broth microdilution method; in short: as §1
Staphylococcus hominis = assay: Antibacterial activity against methicillin-susceptible coagulase-negative Staphylococcus hominis clinical isolate by broth microdilution method; in short: as §1
[3] = tested on: Staphylococcus epidermidis; assay: Antibacterial activity against methicillin-susceptible coagulase-negative Staphylococcus epidermidis clinical isolate by broth microdilution method; in short: as §1
Staphylococcus cohnii = assay: Antibacterial activity against methicillin-susceptible coagulase-negative Staphylococcus cohnii clinical isolate by broth microdilution method; in short: as §1
Streptococcus sp. = assay: Antibacterial activity against Streptococcus sp. Group F clinical isolate by broth microdilution method
In short: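 MIC by CLSI broth microdilution in frozen microtiter trays holding serial dilutions of each agent, prepared from standard laboratory powders. Comparator susceptibility interpreted with CLSI breakpoints.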

Streptococcus pyogenes = assay: Antibacterial activity against Streptococcus pyogenes clinical isolate by broth microdilution method; in short: as §3
Staphylococcus [4] = assay: Antibacterial activity against methicillin-resistant coagulase-negative unspeciated Staphylococcus clinical isolate by broth microdilution method; in short: as §1
[5] = tested on: Staphylococcus saprophyticus; assay: Antibacterial activity against methicillin-resistant coagulase-negative Staphylococcus saprophyticus clinical isolate by broth microdilution method; in short: as §1
Staphylococcus [6] = assay: Antibacterial activity against methicillin-susceptible coagulase-negative unspeciated Staphylococcus clinical isolate by broth microdilution method; in short: as §1
Streptococcus pneumoniae [7] = assay: Antibacterial activity against penicillin resistant Streptococcus pneumoniae clinical isolate by broth microdilution method; in short: as §1
Streptococcus equinus = assay: Antibacterial activity against Streptococcus bovis clinical isolate by broth microdilution method; in short: as §3
Enterococcus faecalis [8] = assay: Antibacterial activity against vancomycin-resistant and teichoplanin-susceptible Enterococcus faecalis clinical isolate by broth microdilution method; in short: as §1
Staphylococcus capitis [9] = assay: Antibacterial activity against daptomycin-nonsusceptible Staphylococcus capitis isolate 1285355 by broth microdilution method; in short: as §3
[10] = tested on: Staphylococcus haemolyticus; assay: Antibacterial activity against methicillin-resistant coagulase-negative Staphylococcus haemolyticus clinical isolate by broth microdilution method; in short: as §1
Staphylococcus capitis [11] = assay: Antibacterial activity against methicillin-susceptible coagulase-negative Staphylococcus capitis clinical isolate by broth microdilution method; in short: as §1
[12] = tested on: Staphylococcus haemolyticus; assay: Antibacterial activity against methicillin-susceptible coagulase-negative Staphylococcus haemolyticus clinical isolate by broth microdilution method; in short: as §1
Streptococcus sanguinis = assay: Antibacterial activity against Streptococcus sanguinis clinical isolate by broth microdilution method; in short: as §3
Staphylococcus xylosus [13] = assay: Antibacterial activity against methicillin-resistant coagulase-negative Staphylococcus xylosus clinical isolate by broth microdilution method; in short: as §1
[14] = tested on: Staphylococcus saprophyticus; assay: Antibacterial activity against methicillin-susceptible coagulase-negative Staphylococcus saprophyticus clinical isolate by broth microdilution method; in short: as §1
Staphylococcus aureus [15] = assay: Antibacterial activity against methicillin-resistant Staphylococcus aureus clinical isolate by broth microdilution method; in short: as §1
Staphylococcus aureus [16] = assay: Antibacterial activity against vancomycin-, methicillin-resistant Staphylococcus aureus VRS2 by broth microdilution method; in short: as §2
Enterococcus faecalis [17] = assay: Antibacterial activity against vancomycin-susceptible Enterococcus faecalis clinical isolate by broth microdilution method; in short: as §1
Staphylococcus simulans [18] = assay: Antibacterial activity against methicillin-resistant coagulase-negative Staphylococcus simulans clinical isolate by broth microdilution method; in short: as §1
[19] = tested on: Streptococcus constellatus; assay: Antibacterial activity against Streptococcus constellatus clinical isolate by broth microdilution method; in short: as §3
Streptococcus pneumoniae [20] = assay: Antibacterial activity against penicillin intermediate Streptococcus pneumoniae clinical isolate by broth microdilution method; in short: as §1
Enterococcus faecium [21] = assay: Antibacterial activity against vancomycin-susceptible Enterococcus faecium clinical isolate by broth microdilution method; in short: as §3
Streptococcus pneumoniae [22] = assay: Antibacterial activity against penicillin susceptible Streptococcus pneumoniae clinical isolate by broth microdilution method; in short: as §1
Staphylococcus simulans [23] = assay: Antibacterial activity against methicillin-susceptible coagulase-negative Staphylococcus simulans clinical isolate by broth microdilution method; in short: as §1
Streptococcus mitis = assay: Antibacterial activity against Streptococcus mitis clinical isolate by broth microdilution method; in short: as §3
[24] = Antibacterial activity against Streptococcus sp. Group G clinical isolate by broth microdilution method; in short: as §3
[25] = Antibacterial activity against Streptococcus sp. Group C clinical isolate by broth microdilution method; in short: as §3
Staphylococcus xylosus [26] = assay: Antibacterial activity against methicillin-susceptible coagulase-negative Staphylococcus xylosus clinical isolate by broth microdilution method; in short: as §1
[27] = tested on: Streptococcus intermedius; assay: Antibacterial activity against Streptococcus intermedius clinical isolate by broth microdilution method; in short: as §3
Enterococcus faecium [28] = assay: Antibacterial activity against vancomycin- and teichoplanin-nonsusceptible Enterococcus faecium clinical isolate by broth microdilution method; in short: as §1
Enterococcus faecalis [29] = assay: Antibacterial activity against vancomycin- and teichoplanin-nonsusceptible Enterococcus faecalis clinical isolate by broth microdilution method; in short: as §1

Molecule CN[C@H](CC(C)C)C(=O)N[C@H]1C(=O)N[C@@H](CC(N)=O)C(=O)N[C@H]2C(=O)N[C@H]3C(=O)N[C@H](C(=O)N[C@H](C(=O)O)c4cc(O)cc(O)c4-c4cc3ccc4O)[C@H](O)c3ccc(c(Cl)c3)Oc3cc2cc(c3O[C@@H]2O[C@H](CO)[C@@H](O)[C@H](O)[C@H]2O[C@H]2C[C@](C)(N)[C@H](O)[C@H](C)O2)Oc2ccc(cc2Cl)[C@H]1O [VANCOMYCIN] has an MIC50 (Mammaliicoccus sciuri) of 1 µg/mL (≈ 0.69 µM), an MIC90 (Mammaliicoccus sciuri) of 2 µg/mL (≈ 1.38 µM) and an MIC (Staphylococcus aureus [1]) of 8 µg/mL (≈ 5.52 µM). For the same molecule, the MIC50 (Streptococcus oralis) was 0.5 µg/mL (≈ 0.345 µM), the MIC90 (Streptococcus oralis) was 0.5 µg/mL (≈ 0.345 µM) and the MIC50 (Staphylococcus capitis [2]) was 2 µg/mL (≈ 1.38 µM). It also gave an MIC90 (Staphylococcus capitis [2]) of 2 µg/mL (≈ 1.38 µM), an MIC50 (Staphylococcus hominis) of 1 µg/mL (≈ 0.69 µM) and an MIC90 (Staphylococcus hominis) of 2 µg/mL (≈ 1.38 µM). For the same molecule, the MIC50 [3] was 1 µg/mL (≈ 0.69 µM), the MIC90 [3] was 2 µg/mL (≈ 1.38 µM) and the MIC50 (Staphylococcus cohnii) was 1 µg/mL (≈ 0.69 µM). The MIC90 (Staphylococcus cohnii) was 2 µg/mL (≈ 1.38 µM), the MIC (Streptococcus sp.) was 0.25 µg/mL (≈ 0.173 µM) and the MIC50 (Streptococcus sp.) was 0.25 µg/mL (≈ 0.173 µM). For the same molecule, the MIC90 (Streptococcus sp.) was 0.5 µg/mL (≈ 0.345 µM), the MIC (Streptococcus pyogenes) was 0.25 µg/mL (≈ 0.173 µM) and the MIC50 (Streptococcus pyogenes) was 0.25 µg/mL (≈ 0.173 µM). For the same molecule, the MIC90 (Streptococcus pyogenes) was 0.5 µg/mL (≈ 0.345 µM), the MIC50 (Staphylococcus [4]) was 2 µg/mL (≈ 1.38 µM) and the MIC90 (Staphylococcus [4]) was 2 µg/mL (≈ 1.38 µM). The MIC50 [5] was 2 µg/mL (≈ 1.38 µM), the MIC90 [5] was 2 µg/mL (≈ 1.38 µM) and the MIC50 (Staphylococcus [6]) was 1 µg/mL (≈ 0.69 µM). For the same molecule, the MIC90 (Staphylococcus [6]) was 2 µg/mL (≈ 1.38 µM), the MIC (Streptococcus pneumoniae [7]) was 0.25 µg/mL (≈ 0.173 µM) and the MIC50 (Streptococcus pneumoniae [7]) was 0.25 µg/mL (≈ 0.173 µM). The MIC90 (Streptococcus pneumoniae [7]) was 0.5 µg/mL (≈ 0.345 µM), the MIC50 (Streptococcus equinus) was 0.5 µg/mL (≈ 0.345 µM) and the MIC90 (Streptococcus equinus) was 0.5 µg/mL (≈ 0.345 µM). For the same molecule, the MIC (Enterococcus faecalis [8]) was 32 µg/mL (≈ 22.1 µM), the MIC (Staphylococcus capitis [9]) was 2 µg/mL (≈ 1.38 µM) and the MIC50 [10] was 2 µg/mL (≈ 1.38 µM). It also gave an MIC90 [10] of 2 µg/mL (≈ 1.38 µM), an MIC50 (Staphylococcus capitis [11]) of 1 µg/mL (≈ 0.69 µM) and an MIC90 (Staphylococcus capitis [11]) of 2 µg/mL (≈ 1.38 µM). For the same molecule, the MIC50 [12] was 1 µg/mL (≈ 0.69 µM), the MIC90 [12] was 2 µg/mL (≈ 1.38 µM) and the MIC50 (Streptococcus sanguinis) was 0.5 µg/mL (≈ 0.345 µM). It also gave an MIC90 (Streptococcus sanguinis) of 0.5 µg/mL (≈ 0.345 µM), an MIC50 (Staphylococcus xylosus [13]) of 2 µg/mL (≈ 1.38 µM) and an MIC90 (Staphylococcus xylosus [13]) of 2 µg/mL (≈ 1.38 µM). It also gave an MIC50 [14] of 1 µg/mL (≈ 0.69 µM), an MIC90 [14] of 2 µg/mL (≈ 1.38 µM) and an MIC50 (Staphylococcus aureus [15]) of 1 µg/mL (≈ 0.69 µM). It also gave an MIC90 (Staphylococcus aureus [15]) of 1 µg/mL (≈ 0.69 µM), an MIC (Staphylococcus aureus [16]) of 32 µg/mL (≈ 22.1 µM) and an MIC50 (Enterococcus faecalis [17]) of 1 µg/mL (≈ 0.69 µM). It also gave an MIC90 (Enterococcus faecalis [17]) of 2 µg/mL (≈ 1.38 µM), an MIC50 (Staphylococcus simulans [18]) of 2 µg/mL (≈ 1.38 µM) and an MIC90 (Staphylococcus simulans [18]) of 2 µg/mL (≈ 1.38 µM). For the same molecule, the MIC50 [19] was 0.5 µg/mL (≈ 0.345 µM), the MIC90 [19] was 0.5 µg/mL (≈ 0.345 µM) and the MIC (Streptococcus pneumoniae [20]) was 0.25 µg/mL (≈ 0.173 µM). The MIC50 (Streptococcus pneumoniae [20]) was 0.25 µg/mL (≈ 0.173 µM), the MIC90 (Streptococcus pneumoniae [20]) was 0.5 µg/mL (≈ 0.345 µM) and the MIC (Enterococcus faecium [21]) was ≤ 0.5 µg/mL. For the same molecule, the MIC50 (Enterococcus faecium [21]) was ≤ 0.5 µg/mL, the MIC90 (Enterococcus faecium [21]) was 1 µg/mL (≈ 0.69 µM) and the MIC50 (Streptococcus pneumoniae [22]) was 0.25 µg/mL (≈ 0.173 µM). For the same molecule, the MIC90 (Streptococcus pneumoniae [22]) was 0.5 µg/mL (≈ 0.345 µM), the MIC50 (Staphylococcus simulans [23]) was 1 µg/mL (≈ 0.69 µM) and the MIC90 (Staphylococcus simulans [23]) was 2 µg/mL (≈ 1.38 µM). The MIC50 (Streptococcus mitis) was 0.5 µg/mL (≈ 0.345 µM), the MIC90 (Streptococcus mitis) was 0.5 µg/mL (≈ 0.345 µM) and the MIC [24] was 0.25 µg/mL (≈ 0.173 µM). It also gave an MIC50 [24] of 0.25 µg/mL (≈ 0.173 µM), an MIC90 [24] of 0.5 µg/mL (≈ 0.345 µM) and an MIC [25] of 0.25 µg/mL (≈ 0.173 µM). The MIC50 [25] was 0.25 µg/mL (≈ 0.173 µM), the MIC90 [25] was 0.5 µg/mL (≈ 0.345 µM) and the MIC50 (Staphylococcus xylosus [26]) was 1 µg/mL (≈ 0.69 µM). The MIC90 (Staphylococcus xylosus [26]) was 2 µg/mL (≈ 1.38 µM), the MIC50 [27] was 0.5 µg/mL (≈ 0.345 µM) and the MIC90 [27] was 0.5 µg/mL (≈ 0.345 µM). The MIC50 (Enterococcus faecium [28]) was 512 µg/mL (≈ 353 µM), the MIC90 (Enterococcus faecium [28]) was 512 µg/mL (≈ 353 µM) and the MIC50 (Enterococcus faecalis [29]) was 512 µg/mL (≈ 353 µM). The MIC90 (Enterococcus faecalis [29]) was > 512 µg/mL.
